Article PMC10238757 (Pharmacology Research & Perspectives, 2023)

Assays:
Assay type in all cases: in vivo, human
Multiple ascending dose = settings: human, plasma, oral, 500 mg, 500 mg QW; for Cmax: C max; for Cmax / concentration at 168 h: ng/mL GM (%CVb); for concentration at 168 h: C trough; for Tmax: t max, h median (range)
In short: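 Healthy participants, double-blind and placebo-controlled, cohorts of 10 randomized 7:3. Oral doses after a moderate-fat meal: 25–100 mg QD for 14 days (18 days at top dose), or 500 mg QW ×3. Trough taken pre-dose at end of interval (24 h QD, 168 h QW). Plasma followed to 360 h; LLOQ 10 ng/mL. Non-compartmental PK; accumulation ratios Day 14, 15 or 18 vs Day 1; geometric means with CVb.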

healthy participants [1] = experiment: Safety and tolerability, multiple ascending dose; settings: for Abdominal pain, n occurrences (% of cohort) / All-cause AEs Grade 2, n occurrences (% of cohort) / All-cause AEs Grade 3/4, n occurrences (% of cohort) / All-cause AEs, n occurrences (% of cohort) / Constipation, n occurrences (% of cohort) / Diarrhea, n occurrences (% of cohort) / Drug-related AEs Grade 2, n occurrences (% of cohort) / Drug-related AEs Grade 3/4, n occurrences (% of cohort) / Drug-related AEs, n occurrences (% of cohort) / Headache, n occurrences (% of cohort) / MDSD, n occurrences (% of cohort): N=7
In short: (§1)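 AEs in healthy participants given oral test compound or placebo, recorded with grade and relation to treatment. Laboratory analyses, clinical parameters and suicidality were also monitored. Observation ran 360 h after dosing. Summaries were descriptive, with no formal statistics; parts 1–2 blinded and placebo-controlled, part 3 open-label.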

healthy participants [2] = experiment: Safety pooled across study parts
In short: as §1

[3] = Relative bioavailability and food effect; settings: 100 mg; for Tmax: human, plasma, oral, Median t max
In short: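 Open-label, single-dose, 3-period cross-over; 17 healthy participants; washout ≥24 days. Each received 100 mg oral as PiB fed, tablet fed or tablet fasted. Overnight fast ≥9.5 h before and ≥4 h after dosing; fed arms got a moderate-fat meal 25 min pre-dose. Non-compartmental PK. Log_e PK parameters fitted by mixed-effect models (fed/fasted, tablet/PiB fixed; participant random). Back-transformed 90% CIs for AUC_0‐24, AUC_0‐∞, Cmax.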

With `C=C(C)[C@@H]1CC[C@]2(NCCN3CCS(=O)(=O)CC3)CC[C@]3(C)[C@H](CC[C@@H]4[C@@]5(C)CC=C(C6=CC[C@@](COc7ncccc7C#N)(C(=O)O)CC6)C(C)(C)[C@@H]5CC[C@]43C)[C@@H]12` [GSK'937] the Cmax (Multiple ascending dose; Day 1) was 1110 ng/mL, the Cmax (Multiple ascending dose; Day 8) was 2320 ng/mL and the Cmax (Multiple ascending dose; Day 15) was 1860 ng/mL. It also gave a concentration at 168 h (Multiple ascending dose; Day 1, 168 h) of 251 ng/mL, a concentration at 168 h (Multiple ascending dose; Day 8, 168 h) of 498 ng/mL and a concentration at 168 h (Multiple ascending dose; Day 15, 168 h) of 455 ng/mL. It also gave a Tmax (Multiple ascending dose; Day 1) of 9.88 h, a Tmax (Multiple ascending dose; Day 8) of 10 h and a Tmax (Multiple ascending dose; Day 15) of 10 h. For the same molecule, the “changes in laboratory analyses, clinical parameters, or suicidality” value (healthy participants [1]; MAD) was “No significant changes”, the “deaths or SAEs” value (healthy participants [1]; MAD) was “no deaths or SAEs” and the “Abdominal pain, n occurrences (% of cohort)” value (“Abdominal pain … (% of cohort)” below) (healthy participants [1]; MAD 25 mg QD) was 0. For the same molecule, the “All-cause AEs Grade 2, n occurrences (% of cohort)” value (healthy participants [1]; MAD 25 mg QD) was 0, the “All-cause AEs Grade 3/4, n occurrences (% of cohort)” value (healthy participants [1]; MAD 25 mg QD) was 0 and the “All-cause AEs, n occurrences (% of cohort)” value (healthy participants [1]; MAD 25 mg QD) was 0. For the same molecule, the “Constipation, n occurrences (% of cohort)” value (from here on “Constipation … (% of cohort)”) (healthy participants [1]; MAD 25 mg QD) was 0, the “Diarrhea, n occurrences (% of cohort)” value (healthy participants [1]; MAD 25 mg QD) was 0 and the “Drug-related AEs Grade 2, n occurrences (% of cohort)” value (healthy participants [1]; MAD 25 mg QD) was 0. The “Drug-related AEs Grade 3/4, n occurrences (% of cohort)” value (healthy participants [1]; MAD 25 mg QD) was 0, the “Drug-related AEs, n occurrences (% of cohort)” value (healthy participants [1]; MAD 25 mg QD) was 0 and the “Headache, n occurrences (% of cohort)” value (healthy participants [1]; MAD 25 mg QD) was 0. The “MDSD, n occurrences (% of cohort)” value (healthy participants [1]; MAD 25 mg QD) was 0, the “Abdominal pain … (% of cohort)” value (healthy participants [1]; MAD 50 mg QD) was 0 and the “All-cause AEs Grade 2, n occurrences (% of cohort)” value (healthy participants [1]; MAD 50 mg QD) was 1 (14). For the same molecule, the “All-cause AEs Grade 3/4, n occurrences (% of cohort)” value (healthy participants [1]; MAD 50 mg QD) was 0, the “All-cause AEs, n occurrences (% of cohort)” value (healthy participants [1]; MAD 50 mg QD) was 3 (29) and the “Constipation … (% of cohort)” value (healthy participants [1]; MAD 50 mg QD) was 0. For the same molecule, the “Diarrhea, n occurrences (% of cohort)” value (healthy participants [1]; MAD 50 mg QD) was 0, the “Drug-related AEs Grade 2, n occurrences (% of cohort)” value (healthy participants [1]; MAD 50 mg QD) was 0 and the “Drug-related AEs Grade 3/4, n occurrences (% of cohort)” value (healthy participants [1]; MAD 50 mg QD) was 0. For the same molecule, the “Drug-related AEs, n occurrences (% of cohort)” value (healthy participants [1]; MAD 50 mg QD) was 0, the “Headache, n occurrences (% of cohort)” value (healthy participants [1]; MAD 50 mg QD) was 1 (14) and the “MDSD, n occurrences (% of cohort)” value (healthy participants [1]; MAD 50 mg QD) was 1 (14). For the same molecule, the “Abdominal pain … (% of cohort)” value (healthy participants [1]; MAD 100 mg QD) was 0, the “All-cause AEs Grade 2, n occurrences (% of cohort)” value (healthy participants [1]; MAD 100 mg QD) was 0 and the “All-cause AEs Grade 3/4, n occurrences (% of cohort)” value (healthy participants [1]; MAD 100 mg QD) was 0. For the same molecule, the “All-cause AEs, n occurrences (% of cohort)” value (healthy participants [1]; MAD 100 mg QD) was 8 (71), the “Constipation … (% of cohort)” value (healthy participants [1]; MAD 100 mg QD) was 0 and the “Diarrhea, n occurrences (% of cohort)” value (healthy participants [1]; MAD 100 mg QD) was 0. The “Drug-related AEs Grade 2, n occurrences (% of cohort)” value (healthy participants [1]; MAD 100 mg QD) was 0, the “Drug-related AEs Grade 3/4, n occurrences (% of cohort)” value (healthy participants [1]; MAD 100 mg QD) was 0 and the “Drug-related AEs, n occurrences (% of cohort)” value (healthy participants [1]; MAD 100 mg QD) was 1 (14). The “Headache, n occurrences (% of cohort)” value (healthy participants [1]; MAD 100 mg QD) was 0, the “MDSD, n occurrences (% of cohort)” value (healthy participants [1]; MAD 100 mg QD) was 1 (14) and the “Abdominal pain … (% of cohort)” value (healthy participants [1]; MAD 500 mg QW) was 1 (14). The “All-cause AEs Grade 2, n occurrences (% of cohort)” value (healthy participants [1]; MAD 500 mg QW) was 0, the “All-cause AEs Grade 3/4, n occurrences (% of cohort)” value (healthy participants [1]; MAD 500 mg QW) was 0 and the “All-cause AEs, n occurrences (% of cohort)” value (healthy participants [1]; MAD 500 mg QW) was 7 (57). The “Constipation … (% of cohort)” value (healthy participants [1]; MAD 500 mg QW) was 0, the “Drug-related AEs Grade 2, n occurrences (% of cohort)” value (healthy participants [1]; MAD 500 mg QW) was 0 and the “Drug-related AEs Grade 3/4, n occurrences (% of cohort)” value (healthy participants [1]; MAD 500 mg QW) was 0. The “Drug-related AEs, n occurrences (% of cohort)” value (healthy participants [1]; MAD 500 mg QW) was 3 (43), the “Headache, n occurrences (% of cohort)” value (healthy participants [1]; MAD 500 mg QW) was 0 and the “MDSD, n occurrences (% of cohort)” value (healthy participants [1]; MAD 500 mg QW) was 1 (14). The “severity of all AEs in participants receiving GSK'937” value (healthy participants [2]; all study parts) was “grade 1 or 2”, the “dry skin among AEs attributable to GSK'937” value (healthy participants [2]; parts 1 and 2, 1/17) was 6% and the “headache among AEs attributable to GSK'937” value (healthy participants [2]; parts 1 and 2, 2/17) was 12%. For the same molecule, the “Gastrointestinal disorders among GSK'937 recipients” value (healthy participants [2]; parts 1 and 2, 13/64) was 20%, the “GI disorders among AEs attributable to GSK'937” value (healthy participants [2]; parts 1 and 2, 14/17) was 82% and the “increase in C max, tablet versus PiB” value ([3]; fed) was “approximately 37%”. The “increase in bioavailability by AUC0-24, tablet versus PiB” value ([3]; fed) was 38%, the “increase in bioavailability by AUC0-∞, tablet versus PiB” value ([3]; fed) was 35% and the Tmax ([3]; 100 mg PiB fed) was 9 h. The Tmax ([3]; 100 mg tablet fasted) was 6 h, the Tmax ([3]; both tablet and PiB formulations under fed conditions) was 8 to 9 h and the “exposure in fed versus fasted states” value ([3]; tablet) was > 2 fold.
